This is a sample that favours compounds with a hit; in the whole collection about 1.3% have one here.
DDE Tn7 FP inh = inhibitors of Tn7 peptide binding to fibrin DD(E), primary screen, biochemical, fluorescence polarization, human fibrin, Tn7 probe | Fibrinogen beta chain (Homo sapiens), P02675 | FP displacement of FITC-Tn7 peptide from fibrin DD(E); 0% = median of compound wells per plate | inhibition, % at 8.3 µM | actives 0.13% (n = 370,000);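 active means inhibition above the mean of compounds falling within the control limits plus 3 SD of them, cut at about 14% in these data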;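 further: 0% = plate median of compound wells and 100% = 10 µM Aha-Tn7 peptide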
Target sequence (P02675 whole entry, looked up): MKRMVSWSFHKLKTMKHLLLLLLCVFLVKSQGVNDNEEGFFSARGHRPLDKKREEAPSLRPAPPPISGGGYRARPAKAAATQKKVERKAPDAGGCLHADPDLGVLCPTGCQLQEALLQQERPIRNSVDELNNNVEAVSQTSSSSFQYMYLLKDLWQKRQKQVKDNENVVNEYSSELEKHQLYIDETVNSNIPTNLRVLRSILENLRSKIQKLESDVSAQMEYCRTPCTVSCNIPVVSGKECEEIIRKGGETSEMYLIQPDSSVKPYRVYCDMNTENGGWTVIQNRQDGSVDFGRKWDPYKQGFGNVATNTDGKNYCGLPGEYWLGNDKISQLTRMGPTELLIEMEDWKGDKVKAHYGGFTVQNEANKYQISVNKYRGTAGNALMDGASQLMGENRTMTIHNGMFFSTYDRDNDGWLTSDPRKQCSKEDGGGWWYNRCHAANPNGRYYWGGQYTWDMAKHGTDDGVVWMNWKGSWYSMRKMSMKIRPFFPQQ
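Test system – human fibrin DD(E) · Times – 10 min preincubation, 3 h with tracer, room temperature · Detection – fluorescence polarization of the labelled Tn7 tracer · Measure – percent inhibition normalized to high-control wells · Benchmarks – high control wells with 10 µM unlabelled Aha-Tn7 peptide (full inhibition) · Repeats – singlicate testing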
CRFR2-BP ag = agonists of CRF-BP/CRF-R2 complex, primary screen, cell-based, HEK293, calcium dye fluorescence, uHTS. CRF-binding protein / CRF receptor 2 complex (human). calcium dye fluorescence (FLIPR); percent of saturating CRF peptide response. activation, % at 13.2 µM. actives 0.46% (n = 350,000). AID 588473, 2011;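 active means activation of at least 50%, plus an integration ratio under a set limit after plate pattern correction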;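 further: plate controls were neutral control wells without compound for no effect and CRF at EC100 for full effect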
CRFR2-BP antag = antagonists of CRF-BP/CRF-R2 complex, primary screen, cell-based, HEK293, calcium dye fluorescence, uHTS. CRF-induced calcium fluorescence. inhibition, % at 11.8 µM. actives 0.59% (n = 350,000). AID 588475, 2011;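 active means inhibition of the ligand-induced calcium signal above about 50% at the single tested concentration, limit read from the data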
DDE Tn6 FP inh = inhibitors of Tn6 peptide binding to fibrin DD(E), primary screen, biochemical, fluorescence polarization, human fibrin, Tn6 probe. Fibrinogen beta chain (Homo sapiens), P02675. Fibrin DD(E) TRITC-Tn6 fluorescence polarization displacement. inhibition, % at 8.3 µM. actives 0.21% (n = 370,000);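 active means inhibition above a per-campaign cutoff: mean of compounds within control limits plus 3 SD, cut at about 15% in these data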;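 further: 0% = median of all compound wells on the plate and 100% = blocking peptide control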
The depositor's hits bear a star; . = not tested or not shown.

SMILES	DDE Tn7 FP inh	CRFR2-BP ag	CRFR2-BP antag	DDE Tn6 FP inh
O=C(COC(=O)C1CC(=O)N(Cc2ccco2)C1)c1ccc(OC(=O)c2ccco2)cc1 (stereo not given)	3	3	82*	3
O=[N+]([O-])c1ccc(-c2cn3nc(-c4ccccc4)c(-c4ccccc4)nc3n2)cc1	1	66*	-48	1
O=C(c1ccccc1)c1nc2ccccc2[nH]c1=O	0	-1	67*	2
CCN(CC)c1ccc2cc(-c3nnc(-c4ccncc4)o3)c(=O)oc2c1	-32	337*	-403	-6
COc1ccc(-c2ccc(CN3C(C)C(=O)N(Cc4cn(Cc5ccco5)nn4)CCS3(=O)=O)cc2)cc1 (stereo not given)	3	-2	69*	-3
CCOc1ncccc1C(=O)OCC(=O)Nc1ccc(C)c(S(=O)(=O)N2CCOCC2)c1	2	0	4	-5
CCCCc1ccc(NC=C2C(=O)OC3(CCCCC3)OC2=O)cc1	6	145*	-204	4
CCN(CC)S(=O)(=O)c1cccc(C(=O)Nc2ccc3c(c2)OCO3)c1	-3	-2	55*	-8
Cc1ccc(S(=O)(=O)c2cc3c(=O)n4ccccc4nc3n(Cc3ccco3)c2=N)cc1	-5	66*	-2	-8
Cc1cccc(C(=O)OCC(=O)Nc2c(C)nn(-c3ccccc3)c2C)c1O	3	-1	-8	7
NC(=O)COC(=O)c1ccc(-c2ccc(O)cc2)cc1	-5	1	80*	1
CN1Cc2sc(NC(=S)NC(=O)c3ccccc3)c(C#N)c2CC1(C)C	-1	93*	-70	-15
COc1cccc(CC(=O)N(Cc2ccccc2)c2ccccc2C(=O)Nc2cc(OC)ccc2OC)c1	3	.	.	5
CCn1c(SCC(=O)Nc2ccc(S(=O)(=O)Nc3cc(C)nc(C)n3)cc2)nc2sc(C)c(C)c2c1=O	-3	.	.	2
C/C(=N\NC(=O)c1cccc(Cl)c1)C1C(=O)c2ccccc2C1=O	-3	26	85*	7
COc1ccc(-c2c(C)nn3c(N4CCCCCC4)cc(C)nc23)cc1OC	-1	-2	56*	-3
CC1C(=O)N(Cc2cn(CCC3OCCCO3)nn2)CCS(=O)(=O)N1Cc1ccc(-c2ccc(Cl)cc2)cc1 (stereo not given)	3	0	52*	10
CCn1ncc(Cl)c1C(=O)NC(=S)Nc1ccccc1Br	7	25	-63	-2
COc1ccccc1Nc1ccc(S(=O)(=O)N2CCCCC2)cc1[N+](=O)[O-]	4	-2	51*	3
CN(C)CCCNC(=O)C[C@H]1C[C@H](C(=O)N2CCCCC2)[C@@]2(C)c3[nH]c4ccc(Cl)cc4c3CCN2C1=O	3	-1	-8	6
COc1ccc(CCNC(=O)c2cccn2C)cc1	-6	-1	55*	-4
CCN(CC)c1ccc2cc(C(=O)Nc3ccccn3)c(=O)oc2c1	3	263*	-206	6
CCOc1ccc(S(=O)(=O)n2ccc(C)n2)c2ccccc12	-4	-2	55*	-2
NC(=NC(=O)/C=C/c1ccccc1Br)N(CC#Cc1ccccc1)CC#Cc1ccccc1	11	.	.	-7
CC(C)(N[C@@H](Cc1c[nH]c2ccccc12)C(=O)NCCc1c[nH]c2ccccc12)C(=O)NC1CCCCC1	-9	.	.	0
SMILES	DDE Tn7 FP inh	CRFR2-BP ag	CRFR2-BP antag	DDE Tn6 FP inh
Cc1ccc(C(=O)N2c3ccccc3N(Cc3ccccc3)C(=O)C2(C)C)cc1	1	6	52*	-6
O=C(N1CCC(C(O)(c2ccccc2)c2ccccc2)CC1)n1ncc(C(O)(c2ccccc2)c2ccccc2)n1	10	.	.	1
Cc1nc(Sc2ccccc2)c(C#N)cc1-c1ccccc1	.	6	53*	.
Cc1ccc(S(=O)(=O)Nc2cc(C(=O)O)ccc2N2CCC(C)CC2)cc1C	7	.	.	8
O=C1c2cccc3c(N4CCCCC4)ccc(c23)C(=O)N1c1ccc(O)cc1	-3	224*	-277	0
COc1ccc(C(=O)NC(=S)NNC(=O)c2ccc(C)cc2)cc1	3	132*	-69	4
COc1ccccc1N(C)S(=O)(=O)c1ccc(C(=O)OCC(=O)NCc2cccs2)cc1	6	0	12	-3
Cc1noc(C)c1COC(=O)c1cccc(S(=O)(=O)N2c3ccccc3CC2C)c1 (stereo not given)	1	18	56*	0
Cc1cc(NS(=O)(=O)c2ccc(NC(=O)CSc3nnc(-c4cnccn4)n3-c3ccccc3)cc2)nc(C)n1	-5	.	.	3
O=C1c2ccccc2S(=O)(=O)N1CC(O)COc1ccc(Cl)cc1 (stereo not given)	3	0	-47	-1
Cc1ccc(N2C(=O)C3C4C=CC(CC4)C3C2=O)cc1[N+](=O)[O-] (stereo not given)	-3	2	73*	-3
C=CCOc1ccc(CNc2ccc3[nH]c(=O)[nH]c3c2)cc1OC	-12	1	6	-3
COc1ccc(CN(C(=O)c2nsc(Cl)c2Cl)C(C(=O)NC2CCCC2)c2ccc(OC)cc2)cc1 (stereo not given)	-1	53*	-10	8
CCOc1ccc(NC(=O)CN2C(=O)NC(C)(c3ccc(OC(F)F)cc3)C2=O)cc1 (stereo not given)	5	74*	-72	1
CCCCCCCCN1C(=O)[C@@H](CC(=O)NCCCOCCCC)C[C@@]2(C(=O)OC)C1=C[C@H](COCc1ccccc1)O[C@@H]2C	1	.	.	0
O=C1c2cccc3cccc(c23)C(=O)N1c1ccc(O)cc1	-9	-1	1	2
COc1ccccc1NC(=O)COC(=O)c1cnc(C)cn1	7	-8	24	3
Cc1nn(Cc2ccccc2Cl)c(C)c1NC(=O)c1nc2ncccn2n1	-7	2	58*	4
Cn1c(SCC(=O)Nc2ccccc2-c2ccccc2)nnc1-c1cnccn1	-3	.	.	4
CC(C)NC(=O)N(C)C[C@@H]1OCc2cnnn2CCCC(=O)N([C@H](C)CO)C[C@@H]1C	-8	6	-15	-5
CCOC(=O)CC[C@@]1(C(=O)OCC)C[C@@H](CC(=O)NCCCOC)C(=O)N2CCCC=C21	4	.	.	8
COc1ccc(-n2ncc(C(C)NS(=O)(=O)c3cc(C)sc3C)c2C)cc1 (stereo not given)	2	-5	51*	10
COc1ccc(/C=C/C(=O)NCc2cn(C)nc2C)cc1COc1ccc(Cl)cc1Br	.	9	92*	.
Cc1ccc(CNC(=O)c2cc3c(=O)n4ccccc4nc3n(Cc3ccco3)c2=N)cc1	-3	3	41	-8
COC(=O)c1cccc(NC(=O)C2CCCN2C(=O)c2cccs2)c1 (stereo not given)	-5	-1	3	-12
COc1ccccc1N1C(=O)C(Cl)=C(Nc2ccccc2O)C1=O	-9	84*	-124	-6
Cc1ccc(C(=O)NC(=S)NNC(=O)c2cccc([N+](=O)[O-])c2)cc1	0	79*	21	8
Cn1c2ccccc2c(=O)c2c(=O)n(C3CCCCC3)c(-c3cccs3)nc21	-4	116*	-18	1

High-throughput results from PubChem BioAssay.
